According to PubChem BioAssay AID463185 (Molecular Libraries Program, Specialized Chemistry Center, …, 2010):
Calls of active or inactive are those of the source.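 The calls were made as follows: active = IC50 at or below 10 µM; inactive = the rest.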

Tested on: HeLa UbG76V-GFP reporter degradation, GFP imaging
Assay: blockers of UbG76V-GFP proteasomal turnover – imaging, human cells, dose response (AID 463185)
Outline: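 System: UbG76V-GFP reporter HeLa cells. Buffer or medium: 2.5% FBS medium plus cycloheximide 50 µg/mL. Reagent: MG132 4 µM reporter accumulation step. Timing: 1 h MG132, chase read 70–170 min. Technique: per-cell GFP fluorescence imaging. Read-out: IC50 from residual GFP decay rate.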

Row | IC50 | SMILES
1 | 2.8 µM | Fc1ccc(CNc2nc(NCc3ccccc3)c3ccccc3n2)cc1
2 | 4.1 µM | Cc1cccc(CNc2nc(NCc3ccccc3)c3ccccc3n2)c1
3 | 10.4 µM (inactive) | Nc1nc(CCl)nc(N2CCc3ccccc32)n1
4 | 26 µM (inactive) | Cc1ccc(Nc2nc(N)nc(CCl)n2)cc1
5 | 8 µM | Nc1nc(CCl)nc(Nc2ccc(Cl)cc2)n1
6 | 10 µM | Cc1ccccc1CNc1nc(NCc2ccccc2)c2ccccc2n1
7 | 13 µM (inactive) | Nc1nc(Nc2cccc(Cl)c2)nc(C(Cl)Cl)n1
8 | 6.3 µM | N#C/C(=C(\O)COC(=O)CCC(=O)c1ccc2c(c1)OCCO2)c1nc2ccccc2[nH]1
9 | 31 µM (inactive) | CN(c1ccccc1)c1nc(N)nc(CCl)n1
10 | 2.3 µM | c1ccc(CNc2nc(NCc3ccccc3)c3ccccc3n2)cc1
11 | 4.8 µM | COc1ccccc1CNc1nc(NCc2ccccc2)c2ccccc2n1
12 | 14 µM (inactive) | CC(C)c1ccc(Nc2nc(N)nc(CCl)n2)cc1
13 | 1.3 µM | Brc1cccc(CNc2nc(NCc3ccccc3)c3ccccc3n2)c1
14 | 5.7 µM | Nc1nc(CCl)nc(Nc2ccc(Cl)c(Cl)c2)n1
15 | 22 µM (inactive) | COc1cc([N+](=O)[O-])ccc1Nc1nc(N)nc(CCl)n1
16 | 3.4 µM | N#C/C(=C(\O)COC(=O)c1ccccc1Cc1ccccc1)c1nc2ccccc2[nH]1
17 | 4.1 µM | Clc1ccccc1CNc1nc(NCc2ccccc2)c2ccccc2n1
18 | 21 µM (inactive) | COc1ccccc1Nc1nc(N)nc(CCl)n1

More lines, now with the values behind:

Row | SMILES | IC50
19 | CCc1ccc(Nc2nc(N)nc(CCl)n2)cc1 | 18 µM (inactive)
20 | Nc1nc(CCl)nc(Nc2cccc3ccccc23)n1 | 14 µM (inactive)
21 | CCc1nc2ccccc2n1CC(=O)OC/C(O)=C(/C#N)c1nc2ccccc2[nH]1 | 7.2 µM
22 | Clc1cccc(CNc2nc(NCc3ccccc3)c3ccccc3n2)c1 | 3.7 µM
23 | Nc1nc(CCl)nc(N(c2ccccc2)c2ccccc2)n1 | 10 µM
24 | Cc1cc(OCC(=O)OC/C(O)=C(/C#N)c2nc3ccccc3[nH]2)ccc1Cl | 16 µM (inactive)
25 | Cc1cc(C)cc(OCC(=O)OC/C(O)=C(/C#N)c2nc3ccccc3[nH]2)c1 | 13 µM (inactive)
26 | COc1ccc(CNc2nc(NCc3ccccc3)c3ccccc3n2)cc1 | 3.3 µM
27 | Fc1cccc(CNc2nc(NCc3ccccc3)c3ccccc3n2)c1 | 1.1 µM
28 | Nc1nc(CCl)nc(Nc2ccc(F)cc2)n1 | 31 µM (inactive)
29 | Cc1ccc(CNc2nc(NCc3ccccc3)c3ccccc3n2)cc1 | 2.4 µM
30 | FC(F)(F)c1ccc(CNc2nc(NCc3ccccc3)c3ccccc3n2)cc1 | 2.5 µM
31 | Fc1ccccc1CNc1nc(NCc2ccccc2)c2ccccc2n1 | 3.4 µM
32 | Clc1ccc(CNc2nc(NCc3ccccc3)c3ccccc3n2)cc1Cl | 4.6 µM
33 | Nc1nc(CCl)nc(Nc2ccc(Oc3ccccc3)cc2)n1 | 3.7 µM
34 | N#C/C(=C(\O)COC(=O)CNc1ccc(C(F)(F)F)cc1[N+](=O)[O-])c1nc2ccccc2[nH]1 | 6.5 µM
35 | N#C/C(=C(\O)COC(=O)C1COc2ccccc2O1)c1nc2ccccc2[nH]1 (stereo not drawn) | 10 µM
36 | CCCOc1ccc(C(=O)CCC(=O)OC/C(O)=C(/C#N)c2nc3ccccc3[nH]2)cc1 | 6.1 µM
37 | Brc1ccc(CNc2nc(NCc3ccccc3)c3ccccc3n2)cc1 | 6.7 µM
38 | Cc1cccc(Nc2nc(N)nc(CCl)n2)c1C | 27 µM (inactive)
39 | FC(F)(F)c1cc(CNc2nc(NCc3ccccc3)c3ccccc3n2)ccc1Cl | 4.6 µM
40 | Brc1ccccc1CNc1nc(NCc2ccccc2)c2ccccc2n1 | 6.7 µM
41 | Cc1cccc(C)c1OCC(=O)OC/C(O)=C(/C#N)c1nc2ccccc2[nH]1 | 15 µM (inactive)
42 | Nc1nc(CCl)nc(N2CCCc3ccccc32)n1 | 17 µM (inactive)
43 | COc1cccc(CNc2nc(NCc3ccccc3)c3ccccc3n2)c1 | 1.7 µM
44 | N#C/C(=C(\O)COC(=O)COc1cccc(Br)c1)c1nc2ccccc2[nH]1 | 5.9 µM
45 | N#C/C(=C(\O)COC(=O)COc1ccc(Cl)cc1)c1nc2ccccc2[nH]1 | 2.6 µM
46 | COc1cccc(Nc2nc(N)nc(CCl)n2)c1 | 23 µM (inactive)
47 | Clc1ccc(CNc2nc(NCc3ccccc3)c3ccccc3n2)cc1 | 3.3 µM
48 | Cc1c(Cl)cccc1Nc1nc(N)nc(CCl)n1 | 5.9 µM
